The record followed here is ChEMBL document CHEMBL1240422, “Design, synthesis and biological evaluation of 3,5-diaryl-isoxazoline/isoxazole-pyrrolobenzodiazepine conjugates as potential anticancer agents” (2010).

Structures can show the parent of a compound that is named as a salt.

The subject of the first assay is SiHa. The experiment in a line: Anticancer activity against human SiHa cells after 48 hrs by SRB assay. It counts as functional.
Settings: not given
The essentials: (§1)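 Cells grown in RPMI 1640 with 10% FBS and 2 mM L-glutamine, plated at densities set by doubling time, and preincubated 24 h at 37 °C, 5% CO2. Compounds were tested at four concentrations (0.1, 1, 10, 100) in triplicate wells with 48 h continuous exposure. Cells were fixed with cold TCA (10% final, 60 min, 4 °C) and stained with 0.4% SRB in 1% acetic acid (20 min, RT). Dye was eluted with 10 mM Trizma base and read at 540 nm (690 nm reference). Percent growth is relative to control wells, plate by plate.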
(In general: Sulforhodamine B stains cellular protein and so reports cell mass.)
As a reminder, the GI50 is the concentration that inhibits growth by half. A low value points to greater sensitivity of the cells. Consider `COc1cc2c(cc1OCCCOc1c(OC)cc(-c3cc(-c4cc(OC)c(OC)c(OC)c4)on3)cc1OC)N=C[C@@H]1CCCN1C2=O`, for which the GI50 is 150 nM.
Same read-out and setting: for `COc1ccc(C2CC(c3cc(OC)c(OC)c(OC)c3)=NO2)cc1OCCCOc1cc2c(cc1OC)C(=O)N1CCC[C@H]1C=N2` (some centres not stated) the value was 180 nM; for `COc1cc2c(cc1OCCCCCOc1c(OC)cc(-c3cc(-c4cc(OC)c(OC)c(OC)c4)on3)cc1OC)N=C[C@@H]1CCCN1C2=O`, 160 nM; for `COc1cc2c(cc1OCCCCOc1c(OC)cc(C3CC(c4cc(OC)c(OC)c(OC)c4)=NO3)cc1OC)N=C[C@@H]1CCCN1C2=O` (some centres not stated), 170 nM.
The compound `COc1ccc(-c2cc(-c3cc(OC)c(OC)c(OC)c3)on2)cc1OCCCOc1cc2c(cc1OC)C(=O)N1CCC[C@H]1C=N2` had a GI50 of 150 nM.
For `COc1cccc2c1C(=O)c1c(O)c3c(c(O)c1C2=O)C[C@@](O)(C(=O)CO)C[C@@H]3O[C@H]1C[C@H](N)[C@H](O)[C@H](C)O1` [DOXORUBICIN HYDROCHLORIDE], the 50% growth inhibitory concentration (GI50) is 1900 nM.

Another assay has as its system A-375. Nature of the assay: Cell cycle arrest in human A375 cells assessed as accumulation at S phase at 4 uM after 24 hrs using propidium iodide staining by FACS. It counts as functional.
Settings: not given
The essentials: (§2)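 Treated A375 cells (24 h) were harvested with trypsin-EDTA and fixed in ice-cold 70% ethanol (4 °C, 30 min). After a PBS wash, they were incubated with 1 mg/mL RNase A (37 °C, 30 min) and stained with propidium iodide solution containing trisodium citrate and Triton X-100. DNA content was measured by flow cytometry on 20,000 events. Controls were DMSO-treated.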
On to `COc1cc(C2=NOC(c3cc(OC)c(OC)c(OC)c3)C2)ccc1O` (configuration not stated), for which the Activity is listed as 15.59%.

A further assay deals with ZR-75-1. Nature of the assay: Anticancer activity against human ZR-75-1 cells after 48 hrs by SRB assay. It is filed as functional. As to conditions: ZR-75-1, 48 h. The method in brief: as §1
`COc1cc2c(cc1OCCCOc1c(OC)cc(-c3cc(-c4cc(OC)c(OC)c(OC)c4)on3)cc1OC)N=C[C@@H]1CCCN1C2=O` had a GI50 of 180 nM.
On the same count and under the same terms, under `COc1ccc(C2CC(c3cc(OC)c(OC)c(OC)c3)=NO2)cc1OCCCOc1cc2c(cc1OC)C(=O)N1CCC[C@H]1C=N2` (some centres not stated) stands 130 nM; under `COc1cc2c(cc1OCCCCCOc1c(OC)cc(-c3cc(-c4cc(OC)c(OC)c(OC)c4)on3)cc1OC)N=C[C@@H]1CCCN1C2=O`, 100 nM; under `COc1cc2c(cc1OCCCCOc1c(OC)cc(C3CC(c4cc(OC)c(OC)c(OC)c4)=NO3)cc1OC)N=C[C@@H]1CCCN1C2=O` (some centres not stated), 150 nM.
Still for that read-out and setting: for `COc1ccc(-c2cc(-c3cc(OC)c(OC)c(OC)c3)on2)cc1OCCCOc1cc2c(cc1OC)C(=O)N1CCC[C@H]1C=N2` the value was 130 nM; for `COc1cccc2c1C(=O)c1c(O)c3c(c(O)c1C2=O)C[C@@](O)(C(=O)CO)C[C@@H]3O[C@H]1C[C@H](N)[C@H](O)[C@H](C)O1` [DOXORUBICIN HYDROCHLORIDE], less than 100 nM.

The next assay deals with A-375. Nature of the assay: Cell cycle arrest in human A375 cells assessed as accumulation at G2/M phase at 4 uM after 24 hrs using propidium iodide staining by FACS.
Settings: not given
It is filed as functional. The method in brief: as §2
On to `COc1cc(C2=NOC(c3cc(OC)c(OC)c(OC)c3)C2)ccc1O` (configuration not stated), for which the Activity is 1.82%.

A further assay concerns A2780. Nature of the assay: Anticancer activity against human A2780 cells after 48 hrs by SRB assay. It counts as functional. As to conditions: A2780, 48 h. The method in brief:
(§3)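 Grown in RPMI 1640 with 10% FBS and 2 mM L-glutamine at 37 °C, 5% CO2. Seeded at densities set by doubling time, then preincubated 24 h. Continuous 48 h drug exposure at four concentrations (0.1, 1, 10, 100), triplicate wells. Fixed with cold TCA (final 10%) at 4 °C, 60 min. Stained with 0.4% SRB in 1% acetic acid, eluted with 10 mM Tris base, read at 540/690 nm. Percent growth versus control wells.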
On to `COc1cc2c(cc1OCCCOc1c(OC)cc(-c3cc(-c4cc(OC)c(OC)c(OC)c4)on3)cc1OC)N=C[C@@H]1CCCN1C2=O`, for which halving of growth (GI50) required 130 nM.
As to `COc1ccc(C2CC(c3cc(OC)c(OC)c(OC)c3)=NO2)cc1OCCCOc1cc2c(cc1OC)C(=O)N1CCC[C@H]1C=N2` (some centres not stated), halving of growth (GI50) required 150 nM. The GI50 values of the last two compounds are within 1.5-fold of each other.
In the case of `COc1cc2c(cc1OCCCCCOc1c(OC)cc(-c3cc(-c4cc(OC)c(OC)c(OC)c4)on3)cc1OC)N=C[C@@H]1CCCN1C2=O`, the GI50 was 140 nM.
For `COc1cc2c(cc1OCCCCOc1c(OC)cc(C3CC(c4cc(OC)c(OC)c(OC)c4)=NO3)cc1OC)N=C[C@@H]1CCCN1C2=O` (some centres not stated), it took 150 nM to inhibit growth by half (GI50).
The same measure, in the same setting: for `COc1ccc(-c2cc(-c3cc(OC)c(OC)c(OC)c3)on2)cc1OCCCOc1cc2c(cc1OC)C(=O)N1CCC[C@H]1C=N2` the value was 150 nM.
Turning to `COc1cccc2c1C(=O)c1c(O)c3c(c(O)c1C2=O)C[C@@](O)(C(=O)CO)C[C@@H]3O[C@H]1C[C@H](N)[C@H](O)[C@H](C)O1` [DOXORUBICIN HYDROCHLORIDE], the GI50 is less than 100 nM.

A further assay relates to A-375. The experiment in a line: Cell cycle arrest in human A375 cells assessed as accumulation at G0/G1 phase at 4 uM after 24 hrs using propidium iodide staining by FACS. It is filed as functional.
Settings: not given
The essentials:
as §2
In general terms: Flow cytometry measures light scatter and fluorescence of single cells or particles in a stream.
For `COc1cc(C2=NOC(c3cc(OC)c(OC)c(OC)c3)C2)ccc1O` (configuration not stated), the Activity is 82.59%.

The subject of a further assay is KB. Nature of the assay: Anticancer activity against human KB cells after 48 hrs by SRB assay.
Settings: not given
It counts as functional. The method in brief:
as §3
In turn, `COc1cc2c(cc1OCCCOc1c(OC)cc(-c3cc(-c4cc(OC)c(OC)c(OC)c4)on3)cc1OC)N=C[C@@H]1CCCN1C2=O` yielded a GI50 of 150 nM.
`COc1ccc(C2CC(c3cc(OC)c(OC)c(OC)c3)=NO2)cc1OCCCOc1cc2c(cc1OC)C(=O)N1CCC[C@H]1C=N2` (some centres not stated) registered a GI50 of 160 nM.
As to `COc1cc2c(cc1OCCCCCOc1c(OC)cc(-c3cc(-c4cc(OC)c(OC)c(OC)c4)on3)cc1OC)N=C[C@@H]1CCCN1C2=O`, the GI50 was found to be 160 nM. This counts as sub-micromolar.
The compound `COc1cc2c(cc1OCCCCOc1c(OC)cc(C3CC(c4cc(OC)c(OC)c(OC)c4)=NO3)cc1OC)N=C[C@@H]1CCCN1C2=O` (some centres not stated) yielded a 50% growth inhibitory concentration (GI50) of 180 nM.
Consider `COc1ccc(-c2cc(-c3cc(OC)c(OC)c(OC)c3)on2)cc1OCCCOc1cc2c(cc1OC)C(=O)N1CCC[C@H]1C=N2`, for which the GI50 worked out at 170 nM.
`COc1cccc2c1C(=O)c1c(O)c3c(c(O)c1C2=O)C[C@@](O)(C(=O)CO)C[C@@H]3O[C@H]1C[C@H](N)[C@H](O)[C@H](C)O1` [DOXORUBICIN HYDROCHLORIDE] displayed a GI50 of 160 nM. This GI50 and that of the compound before are within 1.5-fold of each other.
